ChEMBL document CHEMBL4359823, “Switching on the activity of 1,5-diaryl-pyrrole derivatives against drug-resistant ESKAPE bacteria: Structure-activity relationships and mode of action studies” (Eur J Med Chem, 2019)
In brackets after ≈: the same amount, converted by molar mass.

Tests used:
Format in all cases: functional
Pseudomonas aeruginosa [1] = experiment: Antibacterial activity against Pseudomonas aeruginosa NCTC13437 measured after overnight incubation by microbroth dilution method
How it was run: (§1)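 Microbroth dilution MIC. Compound DMSO stocks were diluted in water as a 2-fold series. Overnight TSB cultures were back-diluted to OD 0.01 and mixed 1:1 with compound. Plates were incubated overnight at 37 °C. MIC was the lowest concentration without visible growth (<0.1 OD600), run in duplicate.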

Enterococcus faecalis [2] = experiment: Antibacterial activity against vancomycin resistant Enterococcus faecalis NCTC12201 measured after overnight incubation by microbroth dilution method
How it was run: (§2)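 Microbroth dilution: DMSO stocks diluted in water, 2-fold series. Overnight TSB cultures back-diluted to OD 0.01 and mixed 1:1 with compound. Incubated overnight at 37 °C; MIC taken as lowest concentration without visible growth (<0.1 OD600). Run in duplicate; matching DMSO levels checked for effect on growth.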

Pseudomonas aeruginosa [3] = experiment: Antibacterial activity against Pseudomonas aeruginosa PAO1 measured after overnight incubation by microbroth dilution method; how it was run: as §1
Staphylococcus aureus [4] = experiment: Antibacterial activity against methicillin resistant Staphylococcus aureus NCTC13616 measured after overnight incubation by microbroth dilution method; how it was run: as §2
Staphylococcus aureus [5] = experiment: Antibacterial activity against methicillin sensitive Staphylococcus aureus NCTC 6571 measured after overnight incubation by microbroth dilution method; how it was run: as §2
Acinetobacter baumannii [6] = experiment: Antibacterial activity against Acinetobacter baumannii ATCC 17978 measured after overnight incubation by microbroth dilution method; how it was run: as §1
Staphylococcus aureus [7] = experiment: Antibacterial activity against methicillin resistant Staphylococcus aureus NCTC13277 measured after overnight incubation by microbroth dilution method; how it was run: as §2
Enterococcus faecalis [8] = experiment: Antibacterial activity against vancomycin sensitive Enterococcus faecalis NCTC775 measured after overnight incubation by microbroth dilution method; how it was run: as §2
Klebsiella pneumoniae [9] = experiment: Antibacterial activity against Klebsiella pneumoniae NCTC13368 measured after overnight incubation by microbroth dilution method; how it was run: as §1
Klebsiella pneumoniae [10] = experiment: Antibacterial activity against Klebsiella pneumoniae M6 measured after overnight incubation by microbroth dilution method; how it was run: as §1
Enterococcus faecalis [11] = experiment: Antibacterial activity against vancomycin resistant Enterococcus faecalis NCTC12204 measured after overnight incubation by microbroth dilution method; how it was run: as §2
Escherichia coli = experiment: Antibacterial activity against Escherichia coli NCTC12923 measured after overnight incubation by microbroth dilution method; how it was run: as §1
Acinetobacter baumannii [12] = experiment: Antibacterial activity against Acinetobacter baumannii AYE measured after overnight incubation by microbroth dilution method; how it was run: as §1

Compound	MIC (Pseudomonas aeruginosa [1])	MIC (Enterococcus faecalis [2])	MIC (Pseudomonas aeruginosa [3])	MIC (Staphylococcus aureus [4])	MIC (Staphylococcus aureus [5])	MIC (Acinetobacter baumannii [6])	MIC (Staphylococcus aureus [7])	MIC (Enterococcus faecalis [8])	MIC (Klebsiella pneumoniae [9])	MIC (Klebsiella pneumoniae [10])	MIC (Enterococcus faecalis [11])	MIC (Escherichia coli)	MIC (Acinetobacter baumannii [12])
Cc1c(CNC2CCCCCC2)cc(-c2ccc(Cl)cc2)n1-c1ccc(Cl)cc1	128 µg/mL (≈ 299 µM)	2 µg/mL (≈ 4.68 µM)	128 µg/mL (≈ 299 µM)	4 µg/mL (≈ 9.36 µM)	4 µg/mL (≈ 9.36 µM)	64 µg/mL (≈ 150 µM)	4 µg/mL (≈ 9.36 µM)	4 µg/mL (≈ 9.36 µM)	> 128 µg/mL	> 128 µg/mL	2 µg/mL (≈ 4.68 µM)	> 128 µg/mL	128 µg/mL (≈ 299 µM)
Cc1c(CNC2CCCCC2)cc(-c2ccc(C(C)(C)C)cc2)n1-c1ccc(Cl)cc1	> 128 µg/mL	2 µg/mL (≈ 4.6 µM)	> 128 µg/mL	4 µg/mL (≈ 9.19 µM)	4 µg/mL (≈ 9.19 µM)	> 128 µg/mL	4 µg/mL (≈ 9.19 µM)	4 µg/mL (≈ 9.19 µM)	> 128 µg/mL	> 128 µg/mL	2 µg/mL (≈ 4.6 µM)	> 128 µg/mL	> 128 µg/mL
Cc1c(CNC2CCC(O)CC2)cc(-c2ccc(Cl)cc2)n1-c1ccc(Cl)cc1 (centres undefined)	> 128 µg/mL	16 µg/mL (≈ 37.3 µM)	> 128 µg/mL	16 µg/mL (≈ 37.3 µM)	16 µg/mL (≈ 37.3 µM)	64 µg/mL (≈ 149 µM)	16 µg/mL (≈ 37.3 µM)	16 µg/mL (≈ 37.3 µM)	> 128 µg/mL	> 128 µg/mL	8 µg/mL (≈ 18.6 µM)	> 128 µg/mL	128 µg/mL (≈ 298 µM)
Cc1cc(CNCCCCCCCCNC(=N)N)c(C)n1-c1ccc(Cl)cc1	64 µg/mL (≈ 158 µM)	16 µg/mL (≈ 39.6 µM)	> 128 µg/mL	8 µg/mL (≈ 19.8 µM)	4 µg/mL (≈ 9.9 µM)	16 µg/mL (≈ 39.6 µM)	8 µg/mL (≈ 19.8 µM)	8 to 16 µg/mL (≈ 19.8 to 39.6 µM)	> 128 µg/mL	128 µg/mL (≈ 317 µM)	4 to 8 µg/mL (≈ 9.9 to 19.8 µM)	16 µg/mL (≈ 39.6 µM)	64 µg/mL (≈ 158 µM)
Cc1c(CNC2CCCCC2)cc(-c2ccc(Cl)cc2)n1-c1cccc(F)c1	> 128 µg/mL	4 µg/mL (≈ 10.1 µM)	> 128 µg/mL	8 µg/mL (≈ 20.2 µM)	8 µg/mL (≈ 20.2 µM)	128 µg/mL (≈ 322 µM)	8 µg/mL (≈ 20.2 µM)	8 µg/mL (≈ 20.2 µM)	> 128 µg/mL	> 128 µg/mL	4 µg/mL (≈ 10.1 µM)	> 128 µg/mL	128 µg/mL (≈ 322 µM)
Cc1c(CNC2CCCCC2)cc(-c2ccc(Cl)cc2)n1-c1ccc(O)cc1	> 128 µg/mL	32 µg/mL (≈ 81 µM)	> 128 µg/mL	8 to 64 µg/mL (≈ 20.3 to 162 µM)	32 µg/mL (≈ 81 µM)	128 µg/mL (≈ 324 µM)	32 µg/mL (≈ 81 µM)	64 µg/mL (≈ 162 µM)	> 128 µg/mL	> 128 µg/mL	32 µg/mL (≈ 81 µM)	> 128 µg/mL	> 128 µg/mL
Cc1c(CNC2CCCCC2)cc(-c2ccc(Cl)cc2)n1-c1ccc([N+](=O)[O-])cc1	> 128 µg/mL	8 µg/mL (≈ 18.9 µM)	> 128 µg/mL	16 µg/mL (≈ 37.7 µM)	8 µg/mL (≈ 18.9 µM)	128 µg/mL (≈ 302 µM)	16 µg/mL (≈ 37.7 µM)	8 µg/mL (≈ 18.9 µM)	> 128 µg/mL	> 128 µg/mL	4 µg/mL (≈ 9.44 µM)	> 128 µg/mL	128 µg/mL (≈ 302 µM)
Cc1c(CNCCNc2ccccc2)cc(-c2ccc(Cl)cc2)n1-c1ccc(Cl)cc1	> 128 µg/mL	4 µg/mL (≈ 8.88 µM)	> 128 µg/mL	4 to 8 µg/mL (≈ 8.88 to 17.8 µM)	4 to 8 µg/mL (≈ 8.88 to 17.8 µM)	> 128 µg/mL	4 to 8 µg/mL (≈ 8.88 to 17.8 µM)	4 µg/mL (≈ 8.88 µM)	> 128 µg/mL	> 128 µg/mL	4 to 8 µg/mL (≈ 8.88 to 17.8 µM)	> 128 µg/mL	> 128 µg/mL
Cc1c(CNCC2CCCCC2)cc(-c2ccc(Cl)cc2)n1-c1ccc(Cl)cc1	> 128 µg/mL	4 µg/mL (≈ 9.36 µM)	> 128 µg/mL	4 µg/mL (≈ 9.36 µM)	4 µg/mL (≈ 9.36 µM)	> 128 µg/mL	4 µg/mL (≈ 9.36 µM)	2 µg/mL (≈ 4.68 µM)	> 128 µg/mL	> 128 µg/mL	2 µg/mL (≈ 4.68 µM)	> 128 µg/mL	> 128 µg/mL
Cc1c(CNC2CCCCC2)cc(-c2ccc(F)cc2)n1-c1ccc(Cl)cc1	> 128 µg/mL	4 µg/mL (≈ 10.1 µM)	> 128 µg/mL	8 µg/mL (≈ 20.2 µM)	8 µg/mL (≈ 20.2 µM)	128 µg/mL (≈ 322 µM)	8 µg/mL (≈ 20.2 µM)	8 µg/mL (≈ 20.2 µM)	> 128 µg/mL	> 128 µg/mL	4 µg/mL (≈ 10.1 µM)	> 128 µg/mL	128 µg/mL (≈ 322 µM)
Cc1cc(CNCc2ccccc2)c(C)n1-c1ccc(Cl)cc1		> 128 µg/mL		> 128 µg/mL	> 128 µg/mL		> 128 µg/mL	> 128 µg/mL			128 µg/mL (≈ 394 µM)		
COc1ccc(-n2c(-c3ccc(Cl)cc3)cc(CNC3CCCCC3)c2C)cc1	> 128 µg/mL	8 µg/mL (≈ 19.6 µM)	> 128 µg/mL	16 µg/mL (≈ 39.1 µM)	16 µg/mL (≈ 39.1 µM)	128 µg/mL (≈ 313 µM)	16 µg/mL (≈ 39.1 µM)	8 µg/mL (≈ 19.6 µM)	> 128 µg/mL	> 128 µg/mL	8 µg/mL (≈ 19.6 µM)	> 128 µg/mL	> 128 µg/mL
